≈ marks a conversion by molar mass, not a printed value.
Tests used:
Homo sapiens [1] = test: Toxicity in healthy human assessed as occurrence of contact dermatitis at 50 […], po; format: organism-based; parameters: route oral; conditions: in vivo
Method in brief: (§1)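 Randomized, double-blind, placebo-controlled single ascending oral doses in healthy volunteers (cohorts of 6 active, 2 placebo; 25–1,500 mg). After a 10-h fast, dose given with 240 ml water; fasting continued 4 h. Subjects were confined to 96 h postdose. AEs were recorded throughout dosing and at follow-up, reported as number and percentage of subjects with events per treatment.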

Homo sapiens [2] = test: Toxicity in healthy human assessed as occurrence of contact dermatitis at 25 […], po; format: organism-based; parameters: route oral; conditions: in vivo; method in brief: as §1
Homo sapiens [3] = test: Toxicity in healthy human assessed as occurrence of pruritus at 1500 […], po; format: organism-based; parameters: route oral; conditions: in vivo
Homo sapiens [4] = test: Toxicity in healthy human assessed as occurrence of oral hypoesthesia at 1000 […], po; format: organism-based; parameters: route oral; conditions: in vivo
Homo sapiens [5] = test: Toxicity in healthy human assessed as occurrence of abdominal pain at 1000 […], po; format: organism-based, Abdomen; parameters: route oral; conditions: in vivo
Method in brief: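 Double-blind, placebo-controlled single ascending oral dose; two placebo and six active subjects per cohort. Adverse events were recorded throughout the dosing period and at follow-up, with confinement to 96 h after dosing. Results are reported as number and percentage of subjects with the event (n/N × 100).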

Homo sapiens [6] = test: Toxicity in healthy human assessed as occurrence of pustular rashes at 1000 […], po; format: organism-based; parameters: route oral; conditions: in vivo
Homo sapiens [7] = test: Toxicity in healthy human assessed as occurrence of nausea at 125 […], po; format: organism-based; parameters: route oral; conditions: in vivo
Homo sapiens [8] = test: Toxicity in healthy human assessed as occurrence of ear pain at 25 […], po; format: organism-based; parameters: route oral; conditions: in vivo
[9] = Terminal phase elimination half-life in healthy human at 25 […], po administered single dose; format: ADME, organism-based; parameters: route oral; conditions: in vivo
Method in brief: (§2)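 After one fasted oral dose (six healthy subjects per cohort), plasma was sampled from 0.5 to 96 h and assayed by LC-MS/MS (LLOQ 5 ng/ml). λz came from least-squares regression on at least the last three log-concentration points, and t1/2 = 0.693/λz. Values are means (SD).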

[10] = Terminal phase elimination half-life in healthy human at 50 […], po administered single dose; format: ADME, organism-based; parameters: route oral; conditions: in vivo; method in brief: as §2
Streptococcus pneumoniae = test: Antimicrobial activity against penicillin-intermediate Streptococcus pneumoniae; format: functional
[11] = Tmax in healthy human at 125 mg, po administered as single dose; conditions: in vivo
[12] = Cmax in healthy human at 1000 mg, po administered as single dose; conditions: in vivo
Homo sapiens [13] = test: Terminal volume of distribution in healthy human at 125 mg, po administered as single dose; conditions: in vivo

COc1c(N2C[C@@H](C)C[C@H](N)C2)ccc2c(=O)c(C(=O)O)cn(C3CC3)c12 [NEMONOXACIN]
Activity (Homo sapiens [1]): 0%
Activity (Homo sapiens [2]): 50%
Activity (Homo sapiens [3]): 50%
Activity (Homo sapiens [4]): 17%
Activity (Homo sapiens [5]): 0%
Activity (Homo sapiens [6]): 0%
Activity (Homo sapiens [7]): 0%
Activity (Homo sapiens [8]): 0%
half-life [9]: 9.71 h
half-life [10]: 8.49 h
MIC90 (Streptococcus pneumoniae): 0.015 µg/mL (≈ 0.0404 µM)
Tmax [11]: 0.75 h
Cmax [12]: 7220 ng/mL
Vbeta (Homo sapiens [13]): 3.38 L/kg
